# Measured values of several laboratories.
# Compare with care: the assays were run in different laboratories.
SMILES,target or system,effect on,method,strain,time,quantity,result
CCOC(=O)C1=C(C)NC(=O)NC1c1cn(-c2ccccc2)nc1-c1ccccc1 (stereo not shown),Mycobacterium tuberculosis,microbial growth,resazurin,H37RV,,MIC,62.1 µM
C1N2CN3CN1CP(C2)C3.Cc1cc(C)n(C(C(=O)OC(C)C)n2nc(C)cc2C)n1.F[P-](F)(F)(F)(F)F.[Cu+],A-431,cell growth or viability,MTT,,72 h,IC50,11.3 µM
CCOC(=O)C1=C(C)NC(=NN)NC1c1ccc(F)cc1 (stereo not shown),Mycobacterium tuberculosis,microbial growth,resazurin,H37RV,,MIC,85.5 µM
Cn1c(COc2ccc3nc4ccc(=O)cc-4oc3c2)cnc1[N+](=O)[O-],Mycobacterium tuberculosis,microbial growth,,,7 days,MIC90,> 256 µM
CCOC(=O)C1=C(C)N(C(C)=O)C(=O)NC1c1cn(-c2ccccc2)nc1-c1ccccc1 (stereo not shown),Mycobacterium tuberculosis,microbial growth,resazurin,H37RV,,MIC,56.2 µM
Cc1sc2c(c1C)C(c1ccc(Cl)cc1)=N[C@@H](CC(=O)OC(C)(C)C)c1nnc(C)n1-2,Ramos,cell growth or viability,ATP luminescence,,72 h,IC50,0.545 µM
Cc1cc(C(=O)O)ccc1-c1c2ccc(=O)cc-2oc2cc(OCc3ccc([N+](=O)[O-])o3)ccc12,Mycobacterium tuberculosis,microbial growth,,,7 days,MIC90,240 µM
COc1cccc(/C=N/N2C(=O)c3ccccc3NC2c2cccc(OC)c2O)c1O (stereo not shown),Mycobacterium tuberculosis,microbial growth,,ATCC25177 H37RA,14 days,MIC,> 128 µg/mL
CC[C@@]1(O)C(=O)OCc2c1cc1n(c2=O)Cc2cc3ccccc3nc2-1,HepG2,cell growth or viability,MTT,,48 h,IC50,10.1 µM
Cn1c([N+](=O)[O-])cnc1COc1ccc2nc3ccc(=O)cc-3oc2c1,Mycobacterium tuberculosis,microbial growth,,,7 days,MIC90,> 256 µM
N.N.[Cl][Pt][Cl],A-431,cell growth or viability,MTT,,72 h,IC50,2.1 µM
COc1c(N2CC3CCCN(C(=O)OC(C)(C)C)C3C2)c(F)cc2c(=O)c(C(=O)OCc3cnc([N+](=O)[O-])s3)cn(C3CC3)c12 (stereo not shown),Mycobacterium tuberculosis,microbial growth,,H37RV,,MIC,> 8 µM
NNC(=O)c1ccncc1,Mycobacterium tuberculosis,microbial growth,,ATCC25177 H37RA,14 days,MIC,8 µg/mL
